For data set [1], the system named is RUMH cells (renal cell carcinoma, c-MET-overexpressing). Put plainly: cytotoxicity assay. The data set is classed as cell-based, human. Particulars: for IC50: read-out: IC50 cytotoxicity; for cytotoxic activity under hypoxia vs normoxia: 72 h, 1 % O2 vs 21 % O2. A digest of the protocol:
(§1)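 MTT (EZ4U) viability in H1993 or in-house-established RUMH cells in RPMI 1640 with 10% FCS. Cells were seeded at 3-6x10³/well and recovered 24 h, then given increasing concentrations of test compound (final DMSO <1%). Exposure was 24 h or 72 h at 21% O₂ (normoxia) or 1% O₂ (hypoxia). IC50 came from full dose-response curves; one representative experiment in triplicate, mean ± SD.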

Data set [2] deals with H2228 cells (non-small cell lung cancer, ALK-dependent). Briefly: cytotoxicity assay. The data set is classed as cell-based, human. The following applies: for cytotoxic activity under hypoxia vs normoxia: H2228, 72 h, 1 % O2 vs 21 % O2; for IC50: read-out: IC50 cytotoxicity.
Data set [3] relates to H1993 cells (non-small cell lung cancer, c-MET-dependent). Briefly: cytotoxicity assay. The data set is classed as cell-based, human. Particulars: for cytotoxic activity under hypoxia vs normoxia: H1993, 72 h, 1 % O2 vs 21 % O2; for IC50: read-out: IC50 cytotoxicity. In outline: as §1
For data set [4], the system named is H1993 tumor cell proliferation (Ki-67). Briefly: H1993 xenograft, immunohistochemistry of Ki-67 and tumor histology. Format: in vivo, SCID mice. Particulars: 24 h.
A short description of the next data set: solubility in PBS. The data set is classed as physicochemical.
Data set [5] is described as follows: stability assay in buffer, medium and serum. Format: in vitro ADME. The following applies: pure serum (FCS), 37 °C, up to 72 h.
Data set [6] addresses nitroreductase enzyme (E. coli) (Escherichia coli, UniProt P38489). Particulars: nitroreductase + NADH, pH 7.4, 37 °C, HPLC; for conversion of prodrug by nitroreductase: after 10 min.
Data set [7] deals with HACAT (keratinocytes from human skin). Put plainly: cytotoxicity in non-malignant cells. Particulars: normoxic, 72 h. Format: cell-based. In outline: (§2)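 Non-malignant HACAT keratinocytes or HLF lung fibroblasts in RPMI 1640 with 10% FCS, under normoxia (37 °C, 21% O₂, 5% CO₂). Cells were seeded at 3-6x10³/well and recovered 24 h. They were then exposed for 72 h to increasing concentrations of test compound diluted from DMSO stock (final DMSO <1%). Viability was read by MTT (EZ4U), with IC50 fitted from full dose-response curves.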

The subject of data set [8] is HLF (fibroblasts from human lung). Put plainly: cytotoxicity in non-malignant cells. Format: cell-based. Particulars: normoxic, 72 h. In outline:
as §2

The subject of a further data set is ALK. The following applies: cell-free kinase assay.
The next data set relates to ERK 1/2 phosphorylation. Put plainly: Western blot of ERK 1/2 phosphorylation in H1993 cells. Format: cell-based, human. The following applies: H1993, 24 h. A digest of the protocol: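 H1993 cells in RPMI 1640 with 10% FCS were plated at 8x10⁵ cells/dish and allowed 24 h recovery. They were exposed for 24 h to DMSO-diluted test compound (final DMSO <1%) at 21% or 1% O₂. Lysates were run on SDS-PAGE/PVDF and probed for p-ERK 1/2 (Thr202/Tyr204), ERK 1/2 and β-actin (all 1:1000), with HRP secondaries at 1:10000. Read-out: p-ERK/ERK ratio after β-actin normalisation.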
On the technique in general: Immunoblotting shows a protein as a band on a membrane.

A further data set relates to c-MET. Particulars: cell-free kinase assay.
In a further data set the target is c-MET phosphorylation (Homo sapiens, UniProt P08581). Put plainly: Western blot of c-MET phosphorylation in H1993 cells. The data set is classed as cell-based. The following applies: H1993, 24 h.
c-MET phosphorylation, sequence (P08581 25-1390): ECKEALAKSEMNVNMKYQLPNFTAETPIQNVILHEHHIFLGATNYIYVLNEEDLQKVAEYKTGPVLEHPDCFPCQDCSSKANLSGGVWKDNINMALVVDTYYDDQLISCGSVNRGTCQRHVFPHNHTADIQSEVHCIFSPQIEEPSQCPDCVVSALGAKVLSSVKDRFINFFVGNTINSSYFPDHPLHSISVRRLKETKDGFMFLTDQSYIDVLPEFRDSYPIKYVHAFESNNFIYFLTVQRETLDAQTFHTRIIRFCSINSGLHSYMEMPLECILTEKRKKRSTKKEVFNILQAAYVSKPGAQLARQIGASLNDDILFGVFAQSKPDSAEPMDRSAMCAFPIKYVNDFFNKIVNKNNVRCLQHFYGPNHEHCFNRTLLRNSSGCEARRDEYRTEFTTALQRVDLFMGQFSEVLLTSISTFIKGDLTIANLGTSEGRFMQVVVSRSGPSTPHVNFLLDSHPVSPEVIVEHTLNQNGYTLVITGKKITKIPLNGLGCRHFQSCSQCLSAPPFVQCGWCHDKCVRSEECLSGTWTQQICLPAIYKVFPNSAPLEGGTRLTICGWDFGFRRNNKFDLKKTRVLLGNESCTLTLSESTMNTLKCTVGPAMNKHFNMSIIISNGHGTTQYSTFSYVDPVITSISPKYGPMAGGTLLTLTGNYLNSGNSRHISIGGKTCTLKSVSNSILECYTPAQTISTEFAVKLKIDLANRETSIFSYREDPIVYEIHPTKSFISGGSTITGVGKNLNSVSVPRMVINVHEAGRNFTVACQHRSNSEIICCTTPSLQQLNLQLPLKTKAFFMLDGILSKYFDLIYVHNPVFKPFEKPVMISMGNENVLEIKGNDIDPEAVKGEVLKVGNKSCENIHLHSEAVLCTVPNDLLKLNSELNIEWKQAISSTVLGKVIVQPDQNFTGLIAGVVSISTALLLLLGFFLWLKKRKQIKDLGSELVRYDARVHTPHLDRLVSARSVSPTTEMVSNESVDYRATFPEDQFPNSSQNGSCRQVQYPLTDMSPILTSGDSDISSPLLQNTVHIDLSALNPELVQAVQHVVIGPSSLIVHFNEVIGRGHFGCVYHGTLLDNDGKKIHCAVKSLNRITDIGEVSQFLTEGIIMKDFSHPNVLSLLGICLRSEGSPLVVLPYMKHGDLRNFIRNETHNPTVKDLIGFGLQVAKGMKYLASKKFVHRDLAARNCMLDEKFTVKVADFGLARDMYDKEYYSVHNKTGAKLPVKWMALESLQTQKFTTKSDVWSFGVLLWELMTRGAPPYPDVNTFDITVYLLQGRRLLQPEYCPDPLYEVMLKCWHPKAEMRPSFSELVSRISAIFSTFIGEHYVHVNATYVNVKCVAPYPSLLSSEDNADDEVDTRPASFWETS
A further data set is described as follows: stability down to pH 1. The data set is classed as physicochemical. Particulars: down to pH 1, 24 h, 37 °C; data not shown.
Data set [9] concerns the target c-MET phosphorylation in H1993 tumor tissue (Homo sapiens, UniProt P08581). Put plainly: H1993 xenograft, immunohistochemistry of p-c-MET. The data set is classed as in vivo. The following applies: 24 h, H1993 s.c. in SCID mice.
Setting [10] is: RUMH, 24 h treatment, MTT, 1 % O2 or 21 % O2.
[11] abbreviates: H2228, 24 h treatment, MTT, 1 % O2 or 21 % O2.
Setting [12] is: H1993, 24 h treatment, MTT, 1 % O2 or 21 % O2.

Molecules are shown by their SMILES. Like-named read-outs stand apart in the source and are kept apart here. A value given as a limit tells only on which side of the number the result lay.

nitroreductase enzyme (E. coli), sequence (P38489 whole entry): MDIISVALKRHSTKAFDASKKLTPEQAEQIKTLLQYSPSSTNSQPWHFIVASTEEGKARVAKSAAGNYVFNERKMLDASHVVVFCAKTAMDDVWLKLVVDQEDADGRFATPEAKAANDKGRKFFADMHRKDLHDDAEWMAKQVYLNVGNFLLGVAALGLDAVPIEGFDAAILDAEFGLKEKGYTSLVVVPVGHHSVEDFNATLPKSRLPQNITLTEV
c-MET phosphorylation in H1993 tumor tissue, sequence (P08581 25-1390): as the sequence (P08581 25-1390) above

`Cn1c(COP(=O)(NCCBr)NCCBr)cnc1[N+](=O)[O-]` [TH-302, reference compound]: the half-inhibitory concentration (IC50) (in general, the concentration needed to halve the response being measured) in data set [1] (Homo sapiens, 24 h) was > 25 µM; in [2] (Homo sapiens, NCI-H2228, 24 h) it was > 25 µM; in data set [3] (Homo sapiens, NCI-H1993, 24 h) it was > 25 µM. For the same compound, the “cytotoxic activity under hypoxia vs normoxia” value in data set [1] (RUMH), in data set [2] and in data set [3] was “significant anticancer activity under low oxygen levels” each time.

`C[C@@H](Oc1cc(-c2cnn(C3CCNCC3)c2)cnc1N)c1c(Cl)ccc(F)c1Cl` [crizotinib, reference compound]: the IC50 in data set [1] (Homo sapiens, 24 h) was ~20 µM; in data set [3] (Homo sapiens, NCI-H1993, 24 h) it was ~20 µM. For the same compound, in [4] (50 mg/kg p.o., H1993 s.c. in SCID mice), the “Ki-67 expression in tumor tissue” value is given as “slight impact”. Also, in “solubility in PBS” (phosphate-buffered saline), the solubility (in general, the concentration that dissolves in the medium under given conditions) is < 0.5 mg/mL.

For the compound `C[C@@H](Oc1cc(-c2cnn(C3CCNCC3)c2)cnc1NC(=O)OCc1cnc([N+](=O)[O-])n1C)c1c(Cl)ccc(F)c1Cl` [prodrug A, (1-methyl-2-nitro-1H-imidazol-5-yl)methyl (R)-(3-(1-(2,6-dichloro-3-fluorophenyl)ethoxy)-5-(1-(piperidin-4-yl)-1H-pyrazol-4-yl)pyridin-2-yl)carbamate*1.5TFA], the “cytotoxic activity under hypoxia vs normoxia” value is given as “promising hypoxia-mediated activity” in [1] (RUMH), “similarly active” in [2] and “promising hypoxia-mediated activity” in [3]. Besides, the IC50 in data set [1] (setting [10]), in data set [2] (setting [11]) and in data set [3] (setting [12]) was > 25 µM each time. In addition, the “cell proliferation (Ki-67) in tumor tissue” value in data set [4] (38.5 mg/kg i.v., single dose, H1993 s.c. in SCID mice) is on record as “inhibition of cell proliferation”. Also, the “tumor histology (tumor:stroma ratio)” value in data set [4] (38.5 mg/kg i.v., single dose, data not shown) is on record as “reduction of the tumor:stroma ratio”. For the same compound, in data set [4] (89.2 mg/kg p.o., H1993 s.c. in SCID mice), the “Ki-67 expression in tumor tissue” value is “did not significantly change”. Also, the “stability in pure serum” value in data set [5] was “no significant degradation”. Further, in [6], the “release of crizotinib as main product” value is “about 80%”. For the same compound, the “conversion of prodrug by nitroreductase” value in [6] is listed as “complete conversion”. In addition, the “activity against non-malignant cells in comparison to free crizotinib” value in data set [7] and in [8] was “distinctly reduced activity” in each case. In addition, the “lower inhibitory potential compared to crizotinib (IC50 ratio)” value with ALK was found to be 42 fold; in the data set on c-MET, 33 fold. In addition, the “inhibition of ERK 1/2 phosphorylation signal” value is ~ 60% in the data set with ERK 1/2 phosphorylation (hypoxia (1 % O2), 5 μM); ~ 80% in the data set on ERK 1/2 phosphorylation (hypoxia (1 % O2), 10 μM); < 10% in the data set with ERK 1/2 phosphorylation (normoxia (21 % O2), 5 μM). For the same compound, the solubility in the data set “solubility in PBS” (phosphate-buffered saline (PBS), room temperature) is on record as > 20 mg/mL. Also, the “inhibition of c-MET phosphorylation” value on c-MET phosphorylation (hypoxia (1 % O2), 5 μM) is recorded as 40%; at c-MET phosphorylation (hypoxia (1 % O2), 10 μM) it was 70%; against c-MET phosphorylation (normoxia (21 % O2), up to 10 μM) it was < 10%. Besides, the “stability at low pH” value in the data set “stability down to pH 1” is given as “confirmed the stability”. For the same compound, in data set [9] (38.5 mg/kg i.v., single dose), the “c-MET phosphorylation in tumor tissue” value is “significant inhibition”. Also, the “level of p-c-MET in tumor tissue” value in [9] (89.2 mg/kg p.o.) is reported as “did not significantly change”.

Consider `C[C@@H](Oc1cc(-c2cnn(C3CCNCC3)c2)cnc1NCc1cnc([N+](=O)[O-])n1C)c1c(Cl)ccc(F)c1Cl` [prodrug B, (R)-3-(1-(2,6-dichloro-3-fluorophenyl)ethoxy)-N-((1-methyl-2-nitro-1H-imidazol-5-yl)methyl)-5-(1-(piperidin-4-yl)-1H-pyrazol-4-yl)pyridin-2-amine *2TFA], for which the IC50 cytotoxicity entry in data set [1] (setting [10]), in [2] (setting [11]) and in [3] (setting [12]) was “distinct anticancer activity in a range similar to crizotinib” in each case. Further, in data set [6], the “release of crizotinib as main product” value is “no formation of crizotinib”. Also, the “conversion of prodrug by nitroreductase” value in [6] is “could not be activated”. Moreover, the “lower inhibitory potential compared to crizotinib (IC50 ratio)” value is > 143 fold in the data set with ALK and 64 fold in the data set on c-MET.
